# Experiments:
# [1] = organism: Rattus norvegicus; test: Fluid concentration in kidney tissue was determined in rats at 4 h; assay type: functional
# Outline: (§1)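 Rats were gavaged at 20 mg/kg and tissues sampled 0.5–6 h after dosing. Drug was assayed microbiologically with Micrococcus luteus seeded in Antibiotic Media 1. Zone sizes were read against each compound's own standard curve. Values are the mean of three rats per time point, in μg/g.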
# [2] = organism: Rattus norvegicus
# [3] = organism: Rattus norvegicus; test: Fluid concentration in serum tissue was determined in rats at 6 h; assay type: functional
# Outline: (§2)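 Rats dosed by gavage at 20 mg/kg; lung, liver, kidney, urine and serum sampled at 0.5, 1, 2, 4 and 6 h after dosing. Antibiotic measured by microbiological assay with Micrococcus luteus seeded in Antibiotic Medium 1. Zone sizes were read against the standard curve for the same compound. Each value is the average of three rats per time point.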
# [4] = tested on: Mus musculus; test: Plasma concentration in mice was determined by oral administration, 20 mg/kg at 1 h; assay type: functional, organism-based; set-up: dose 20 mg/kg
# Outline: (§3)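 Mice given 20 mg/kg orally or subcutaneously; peripheral plasma sampled at 5, 20 and 40 min and at 1, 2 and 4 h after dosing. Microbiological assay used Micrococcus luteus seeded in Antibiotic Medium 1, with zone sizes converted by the compound's own standard curve. Each value is the average of five mice per time point.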
# [5] = organism: Rattus norvegicus; remark: listed apart in the source
# [6] = tested on: Mus musculus; test: ED50 value was measured by sc administration against streptococcus pyogenes infection in mice (in vivo, in experiment 2); assay type: functional
# Outline: (§4)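 Infected mice were dosed orally or subcutaneously at 1 and 5 h postinfection, 0.25 mL of antibiotic solution in 10% aqueous ethanol per dose. Tartaric acid was added where needed for solubility. Several dose concentrations were tested to give the ED50.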
# [7] = tested on: Mus musculus; test: ED50 value was measured by sc administration against staphylococcus aureus infection in mice (in vivo, in experiment 2); assay type: functional; outline: as §4
# [8] = organism: Rattus norvegicus; test: Fluid concentration in serum tissue was determined in rats at 4 h; assay type: functional; outline: as §2
# [9] = organism: Rattus norvegicus; test: Fluid concentration in liver tissue was determined in rats at 6 h; assay type: functional; outline: as §2
# [10] = tested on: Mus musculus; test: ED50 value was measured by po administration against streptococcus pyogenes infection in mice (in vivo, in experiment 2); assay type: functional; outline: as §4
# [11] = tested on: Mus musculus; test: ED50 value was measured by po administration against staphylococcus aureus infection in mice (in vivo, in experiment 2); assay type: functional; outline: as §4
# [12] = organism: Rattus norvegicus; test: Fluid concentration in urine tissue was determined in rats at 2 h; assay type: functional; outline: as §2
# [13] = organism: Rattus norvegicus; test: Fluid concentration in kidney tissue was determined in rats at 6 h; assay type: functional; outline: as §1
# [14] = tested on: Mus musculus; test: Plasma concentration in mice was determined by oral administration, 20 mg/kg at 5 min; assay type: functional, organism-based; set-up: dose 20 mg/kg; outline: as §3
# [15] = tested on: Rattus norvegicus; test: Plasma concentration in rats was determined by subcutaneous administration, 20 mg/kg at 1 h; assay type: functional, organism-based; set-up: dose 20 mg/kg
# Outline: (§5)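 Peripheral plasma antibiotic levels in rats given 20 mg/kg orally or subcutaneously. Plasma was sampled at timed points after dosing. Levels were measured by microbiological agar assay with Micrococcus luteus seeded in Antibiotic Media 1, reading zone sizes, and were calculated from a standard curve for the appropriate compound. Each value is the average of three rats per time point, in μg/mL.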
# [16] = tested on: Rattus norvegicus; test: Plasma concentration in rats was determined by subcutaneous administration, 20 mg/kg at 2 h; assay type: functional, organism-based; set-up: dose 20 mg/kg; outline: as §5
# [17] = organism: Rattus norvegicus; test: Fluid concentration in urine tissue was determined in rats at 0.5 h; assay type: functional; outline: as §2
# [18] = tested on: Mus musculus; test: ED50 value was measured by po administration against streptococcus pneumoniae infection in mice (in vivo, in experiment 2); assay type: functional; outline: as §4
# [19] = organism: Rattus norvegicus; test: Fluid concentration in kidney tissue was determined in rats at 0.5 h; assay type: functional; outline: as §1
# [20] = organism: Rattus norvegicus; remark: listed apart in the source
# [21] = organism: Rattus norvegicus; test: Fluid concentration in serum tissue was determined in rats at 1 h; assay type: functional; outline: as §2
# [22] = tested on: Mus musculus; test: (§6) ED50 value was measured by sc administration against streptococcus pyogenes infection in mice (in vivo, in experiment 3); assay type: functional; outline: as §4
# [23] = tested on: Rattus norvegicus; test: Plasma concentration in rats was determined by subcutaneous administration, 20 mg/kg at 40 min; assay type: functional, organism-based; set-up: dose 20 mg/kg; outline: as §5
# [24] = tested on: Enterococcus faecalis; test: MIC value was measured against streptococcus faecalis.; assay type: functional
# [25] = organism: Rattus norvegicus; test: Fluid concentration in kidney tissue was determined in rats at 2 h; assay type: functional; outline: as §1
# [26] = tested on: Mus musculus; test: ED50 value was measured by sc administration against streptococcus pneumoniae infection in mice (in vivo, in experiment 2); assay type: functional; outline: as §4
# [27] = tested on: Rattus norvegicus; test: Plasma concentration in rats was determined by subcutaneous administration, 20 mg/kg at 4 h; assay type: functional, organism-based; set-up: dose 20 mg/kg; outline: as §5
# [28] = tested on: Rattus norvegicus; test: Plasma concentration in rats was determined by oral administration, 20 mg/kg at 2 hr; assay type: functional, organism-based; set-up: dose 20 mg/kg; outline: as §5
# [29] = organism: Rattus norvegicus; test: Fluid concentration in liver tissue was determined in rats at 2 hr; assay type: functional; outline: as §2
# [30] = organism: Rattus norvegicus; test: Fluid concentration in kidney tissue was determined in rats at 4 hr; assay type: functional; outline: as §1
# [31] = tested on: Mus musculus; test: Plasma concentration of compound in mice by oral administration, 20 mg/kg at 4 hr; assay type: functional, organism-based; set-up: dose 20 mg/kg
# Outline: as §5, with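 “mice after a” for “rats given”, “oral dose,” for “orally or subcutaneously. Plasma was”, “administration.” for “dosing.”, “five mice” for “three rats”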
# [32] = tested on: Rattus norvegicus; test: Plasma concentration in rats was determined by oral administration, 20 mg/kg at 1 hr; assay type: functional, organism-based; set-up: dose 20 mg/kg; outline: as §5
# [33] = organism: Rattus norvegicus; remark: listed apart in the source
# [34] = tested on: Mus musculus; test: as §6; assay type: functional; remark: listed apart in the source
# [35] = organism: Rattus norvegicus; test: Fluid concentration in serum was determined in rats at 4 hr; assay type: functional; outline: as §2
# [36] = organism: Rattus norvegicus; test: Fluid concentration in serum was determined in rats at 1 hr; assay type: functional; outline: as §2
# [37] = organism: Rattus norvegicus; test: Fluid concentration in kidney tissue was determined in rats at 1 hr; assay type: functional; outline: as §1
# [38] = tested on: Rattus norvegicus; test: Plasma concentration in rats was determined by subcutaneous administration, 20 mg/kg at 2 hr; assay type: functional, organism-based; set-up: dose 20 mg/kg; outline: as §5
# [39] = organism: Rattus norvegicus; test: Fluid concentration in kidney tissue was determined in rats at 2 hr; assay type: functional; outline: as §1
# [40] = tested on: Rattus norvegicus; test: Plasma concentration in rats was determined by oral administration, 20 mg/kg at 8 hr; assay type: functional, organism-based; set-up: dose 20 mg/kg; outline: as §5
# [41] = tested on: Enterococcus faecalis; test: MIC value was measured against streptococcus faecalis X66; assay type: functional
# Outline: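 Susceptibility determined by standard agar-dilution method against a panel of bacterial strains.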
# [42] = organism: Rattus norvegicus; test: Fluid concentration in urine was determined in rats at 1 hr; assay type: functional; outline: as §2
# [43] = tested on: Rattus norvegicus; test: Plasma concentration in rats was determined by oral administration, 20 mg/kg at 4 hr; assay type: functional, organism-based; set-up: dose 20 mg/kg; outline: as §5
# [44] = organism: Mus musculus
# [45] = organism: Rattus norvegicus; test: Fluid concentration in serum was determined in rats at 2 hr; assay type: functional; outline: as §2
# [46] = organism: Rattus norvegicus; remark: listed apart in the source
# [47] = organism: Rattus norvegicus; remark: listed apart in the source
# [48] = organism: Mus musculus; remark: listed apart in the source
# [49] = organism: Rattus norvegicus; test: Fluid concentration in serum was determined in rats at 0.5 hr; assay type: functional; outline: as §2
# [50] = organism: Rattus norvegicus; remark: listed apart in the source
# [51] = organism: Mus musculus; remark: listed apart in the source
# [52] = organism: Rattus norvegicus; test: Fluid concentration in liver tissue was determined in rats at 4 hr; assay type: functional; outline: as §2
# [53] = organism: Rattus norvegicus; test: Fluid concentration in serum was determined in rats at 6 hr; assay type: functional; outline: as §2
structure (smiles),measurement,setting,value
CCCN[C@@H]1[C@H](C)[C@@H](O)[C@](C)(O)[C@@H](CC)OC(=O)[C@H](C)[C@@H](OC2CC(C)(OC)C(O)C(C)O2)[C@H](C)[C@@H](OC2OC(C)CC(N(C)C)C2O)[C@](C)(O)C[C@H]1C (stereo partly drawn),Activity,[1],4.28 µg/mL
same,Plasma concentration,[2],0.06 µg/mL
same,Activity,[3],0.05 µg/mL
same,Plasma concentration,[4],0.08 µg/mL
same,Plasma concentration,[5],0.08 µg/mL
same,ED50,[6],1.4 mg/kg
same,ED50,[7],2.1 mg/kg
same,Activity,[8],0.12 µg/mL
same,Activity,[9],1.19 µg/mL
same,ED50,[10],6 mg/kg
same,ED50,[11],25 mg/kg
same,Activity,[12],4.8 µg/mL
same,Activity,[13],3.21 µg/mL
same,Plasma concentration,[14],0 µg/mL
same,Plasma concentration,[15],0.14 µg/mL
same,Plasma concentration,[16],0.18 µg/mL
same,Activity,[17],3.92 µg/mL
same,ED50,[18],13 mg/kg
same,Activity,[19],0.1 µg/mL
same,Plasma concentration,[20],0.01 µg/mL
same,Activity,[21],0.04 µg/mL
same,ED50,[22],1.7 mg/kg
same,Plasma concentration,[23],0.14 µg/mL
same,MIC,[24],0.12 µg/mL
same,Activity,[25],3.25 µg/mL
same,ED50,[26],2.1 mg/kg
same,Plasma concentration,[27],0.23 µg/mL
CC[C@H]1OC(=O)[C@H](C)[C@@H](O[C@H]2C[C@@](C)(OC)[C@@H](O)[C@H](C)O2)[C@H](C)[C@@H](O[C@@H]2O[C@H](C)C[C@H](N(C)C)[C@H]2O)[C@](C)(O)C[C@@H](C)C(=O)[C@H](C)[C@@H](O)[C@]1(C)O [ERYTHROMYCIN],Plasma concentration,[28],0.03 µg/mL
same,Activity,[29],0.04 µg/mL
same,Activity,[30],0 µg/mL
same,Plasma concentration,[31],0 µg/mL
same,Plasma concentration,[32],0.04 µg/mL
same,Plasma concentration,[33],4.2 µg/mL
same,ED50,[34],2.8 mg/kg
same,Activity,[35],0 µg/mL
same,Activity,[36],0.4 µg/mL
same,Activity,[37],0.15 µg/mL
same,Plasma concentration,[38],1.06 µg/mL
same,Activity,[39],0 µg/mL
same,Plasma concentration,[40],0.01 µg/mL
same,MIC,[41],0.06 µg/mL
same,Activity,[42],10.8 µg/mL
same,Plasma concentration,[43],0.02 µg/mL
same,Plasma concentration,[44],0.01 µg/mL
same,Activity,[45],0 µg/mL
same,Plasma concentration,[46],0.7 µg/mL
same,Plasma concentration,[47],1.16 µg/mL
same,Plasma concentration,[48],0 µg/mL
same,Activity,[49],0.01 µg/mL
same,Plasma concentration,[50],1.31 µg/mL
same,Plasma concentration,[51],0.01 µg/mL
same,Activity,[52],0 µg/mL
same,Activity,[53],0 µg/mL
